Laboratory results from ChEMBL document CHEMBL1799920, “Total synthesis and pharmacological characterization of solomonsterol A, a potent marine pregnane-X-receptor agonist endowed with anti-inflammatory activity” (J Med Chem, 2011).
Activity calls are given as the source filed them.

How the values were obtained:
Mus musculus [1] = experiment: Antiinflammatory activity against trinitrobenzenesulfonic acid-induced colitis in human PXR expressing transgenic C57/BL6 mouse assessed as decrease in TNF-alpha protein level in colon at 10 mg/kg, ip qd after 5 days by ELISA; type: functional, organism-based; design: dose 10 mg/kg; conditions: C57Bl/6
Summary of the method: (§1)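 Male hPXR mice (human PXR on mouse PXR-null background). Fasted 16 h and lightly anaesthetised with ketamine/xylazine, then given TNBS 0.5 mg/mouse in 50% ethanol intrarectally in 150 μL. Drug was dissolved in DMSO, diluted in 1% methylcellulose and given i.p. once daily for 3 days before TNBS. Vehicle controls received methylcellulose. Mice were sacrificed 4 days after TNBS; n = 6–7 per group.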

Mus musculus [2] = experiment: Antiinflammatory activity against trinitrobenzenesulfonic acid-induced colitis in human PXR expressing transgenic C57/BL6 mouse assessed as decrease in leukocyte infiltration in colon at 10 mg/kg, ip administered on day 1 after TNBS challenge measured after 5 days by microscopically; type: functional, organism-based; design: dose 10 mg/kg; conditions: C57Bl/6
Summary of the method: (§2)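 Therapeutic protocol in male hPXR mice. Colitis was induced with intrarectal TNBS 0.5 mg/mouse in 50% ethanol after a 16 h fast and light ketamine/xylazine anaesthesia. Drug at 10 mg/kg was given once daily from day 1 after TNBS. Mice were sacrificed 5 days after TNBS; n = 4–6 per group.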

Mus musculus [3] = experiment: Antiinflammatory activity against trinitrobenzenesulfonic acid-induced colitis in human PXR expressing transgenic C57/BL6 mouse assessed as decrease in colonic myeloperoxidase level at 10 mg/kg, ip administered on day 1 after TNBS challenge measured after 5 days; type: functional, organism-based; design: dose 10 mg/kg; conditions: C57Bl/6; summary of the method: as §2
Mus musculus [4] = experiment: Antiinflammatory activity against trinitrobenzenesulfonic acid-induced colitis in human PXR expressing transgenic C57/BL6 mouse assessed as decrease in evidence of mucosal hemorrhage in colon at 10 mg/kg, ip administered on day 1 after TNBS challenge measured after 5 days; type: functional, organism-based; design: dose 10 mg/kg; conditions: C57Bl/6; summary of the method: as §2
THP-1 = experiment: Inhibition of NF-kappaB p65 DNA binding activity in LPS-stimulated human THP1 cells at 10 uM after 3 hrs by electrophoretic mobility shift assay; type: cell-based
Summary of the method: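 THP-1 cells were pretreated with compound (10 μM) or vehicle for 3 h, then LPS 1 μg/mL was added for 20 h. Nuclear extracts were incubated with biotinylated NF-κB probe for 20 min at room temperature, run on a 6% native gel and detected by chemiluminescence. Specificity was checked by cold-probe competition and p65 antibody supershift. Three independent experiments.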

Mus musculus [5] = experiment: Antiinflammatory activity against trinitrobenzenesulfonic acid-induced colitis in human PXR expressing transgenic C57/BL6 mouse assessed as decrease in appearance of submucosal edema in colon at 10 mg/kg, ip qd administered 3 days before TNBS challenge measured after 7 days by haematoxylin/eosin staining; type: functional, organism-based; design: dose 10 mg/kg; conditions: C57Bl/6; summary of the method: as §1
Mus musculus [6] = experiment: Antiinflammatory activity against trinitrobenzenesulfonic acid-induced colitis in human PXR expressing transgenic C57/BL6 mouse assessed as decrease in occurrence of diarrhea at 10 mg/kg, ip qd administered 3 days before TNBS challenge measured after 7 days; type: functional, organism-based; design: dose 10 mg/kg; conditions: C57Bl/6; summary of the method: as §1
Mus musculus [7] = experiment: Antiinflammatory activity against trinitrobenzenesulfonic acid-induced colitis in human PXR expressing transgenic C57/BL6 mouse assessed as increase in IL-10 protein level in colon at 10 mg/kg, ip qd after 5 days by ELISA; type: functional, organism-based; design: dose 10 mg/kg; conditions: C57Bl/6; summary of the method: as §1
Mus musculus [8] = experiment: Antiinflammatory activity against trinitrobenzenesulfonic acid-induced colitis in human PXR expressing transgenic C57/BL6 mouse assessed as decrease in MIP-1alpha protein level in colon at 10 mg/kg, ip qd after 5 days; type: functional, organism-based; design: dose 10 mg/kg; conditions: C57Bl/6
Mus musculus [9] = experiment: Antiinflammatory activity against trinitrobenzenesulfonic acid-induced colitis in human PXR expressing transgenic C57/BL6 mouse assessed as induction of CYP3A11 mRNA expression in colon at 10 mg/kg, ip qd after 5 days by quantitative RT-PCR; type: functional, organism-based; design: dose 10 mg/kg; conditions: C57Bl/6; summary of the method: as §1
Mus musculus [10] = experiment: Antiinflammatory activity against trinitrobenzenesulfonic acid-induced colitis in human PXR expressing transgenic C57/BL6 mouse assessed as decrease in cellular infiltrate in colon at 10 mg/kg, ip qd administered 3 days before TNBS challenge measured after 7 days; type: functional, organism-based; design: dose 10 mg/kg; conditions: C57Bl/6; summary of the method: as §1

Measured: Activity

C[C@H](CCCOS(=O)(=O)O)[C@H]1CC[C@H]2[C@@H]3CC[C@H]4C[C@H](OS(=O)(=O)O)[C@@H](OS(=O)(=O)O)C[C@]4(C)[C@H]3CC[C@]12C [SOLOMONSTEROL A]
active: all assays above
